Experimental data: ChEMBL document CHEMBL1127320, “Dual-action cephalosporins incorporating a 3'-tertiary-amine-linked quinolone” (J Med Chem, 1994)
In brackets after ≈: the same amount, converted by molar mass.

Key:
Streptococcus pneumoniae [1] = test: Tested for its efficacy against systemic murine infection caused by Streptococcus pneumoniae 6301.; assay type: functional
In short: (§1)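 CD1 Swiss albino mice (18-20 g) were infected intraperitoneally with 0.5 mL of diluted culture. Within 5 min they received 1.0 mL test solution subcutaneously at the dorsal neck, in dilutions spanning 250–0.05 mg/kg. P. aeruginosa groups received a second dose at 3 h. Groups were six mice. ED50 was calculated by Reed–Muench interpolation of cumulative survival.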

Escherichia coli [2] = test: Minimum inhibitory concentration against E. coli UB1005 (DC0)
Streptococcus pyogenes [3] = test: In vitro minimum inhibitory concentration was measured against Streptococcus pyogenes 4 strain.; assay type: functional
In short: (§2)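 Streptococci were tested on brain heart infusion agar plus 20 units/mL catalase, Proteus on Mueller-Hinton with 3% agar, and others on Mueller-Hinton agar. Inocula were 100-fold-diluted overnight cultures, about 3 × 10^4 CFU/spot, read after overnight incubation at 36 °C.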

Pseudomonas aeruginosa [4] = test: Tested for its efficacy against systemic murine infection caused by Pseudomonas aeruginosa 8780.; assay type: functional; in short: as §1
Staphylococcus aureus [5] = test: In vitro minimum inhibitory concentration was measured against Staphylococcus aureus 753 (Methicillin resistant) strain.; assay type: functional
Escherichia coli [6] = test: Minimum inhibitory concentration for DC2, a permeability mutant
In short: as §2, with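 “MICs were determined by agar dilution with 2-fold dilutions giving final 128–0.0156 µg/mL, extended to 0.000977 µg/mL where needed. Streptococci” for “Streptococci”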

Serratia marcescens [7] = test: Bacterial challenge for systemic murine infection against Serratia marcescens SM; assay type: functional
In short: (§3)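 Mouse protection test in CD1 Swiss albino mice (18-20 g). Mice were infected intraperitoneally with 0.5 mL of diluted bacterial suspension. A single subcutaneous dose at the dorsal neck base was given within 5 min, with doses from 250 to 0.05 mg/kg. Six mice per group were used. ED50 was obtained by the Reed-Muench method.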

Staphylococcus aureus [8] = test: In vitro minimum inhibitory concentration was measured against Staphylococcus aureus smith strain.; assay type: functional
Klebsiella pneumoniae [9] = test: Tested for its efficacy against systemic murine infection caused by Klebsiella pneumoniae A; assay type: functional; in short: as §1
[10] = test system: Penicillin-binding protein 3 (Escherichia coli); test: Affinity for penicillin binding protein 3 of Escherichia coli UB1005 (DC0) was evaluated.; parameters: unit not given here
Citrobacter freundii = test: In vitro minimum inhibitory concentration was measured against Citrobacter freundii BS-16 (beta lactamase producer) strain.; assay type: functional
In short: as §2, with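 “MICs were determined by agar dilution with 2-fold dilutions giving final 128–0.0156 µg/mL, extended to 0.000977 µg/mL where needed. Streptococci” for “Streptococci”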

[11] = target: T1, Penicillin-binding protein 1A (Escherichia coli K-12) (UniProt P02918); test: Affinity for penicillin binding protein 1a of Escherichia coli UB1005 (DC0) was evaluated.; parameters: unit not given here
T1 sequence (whole entry): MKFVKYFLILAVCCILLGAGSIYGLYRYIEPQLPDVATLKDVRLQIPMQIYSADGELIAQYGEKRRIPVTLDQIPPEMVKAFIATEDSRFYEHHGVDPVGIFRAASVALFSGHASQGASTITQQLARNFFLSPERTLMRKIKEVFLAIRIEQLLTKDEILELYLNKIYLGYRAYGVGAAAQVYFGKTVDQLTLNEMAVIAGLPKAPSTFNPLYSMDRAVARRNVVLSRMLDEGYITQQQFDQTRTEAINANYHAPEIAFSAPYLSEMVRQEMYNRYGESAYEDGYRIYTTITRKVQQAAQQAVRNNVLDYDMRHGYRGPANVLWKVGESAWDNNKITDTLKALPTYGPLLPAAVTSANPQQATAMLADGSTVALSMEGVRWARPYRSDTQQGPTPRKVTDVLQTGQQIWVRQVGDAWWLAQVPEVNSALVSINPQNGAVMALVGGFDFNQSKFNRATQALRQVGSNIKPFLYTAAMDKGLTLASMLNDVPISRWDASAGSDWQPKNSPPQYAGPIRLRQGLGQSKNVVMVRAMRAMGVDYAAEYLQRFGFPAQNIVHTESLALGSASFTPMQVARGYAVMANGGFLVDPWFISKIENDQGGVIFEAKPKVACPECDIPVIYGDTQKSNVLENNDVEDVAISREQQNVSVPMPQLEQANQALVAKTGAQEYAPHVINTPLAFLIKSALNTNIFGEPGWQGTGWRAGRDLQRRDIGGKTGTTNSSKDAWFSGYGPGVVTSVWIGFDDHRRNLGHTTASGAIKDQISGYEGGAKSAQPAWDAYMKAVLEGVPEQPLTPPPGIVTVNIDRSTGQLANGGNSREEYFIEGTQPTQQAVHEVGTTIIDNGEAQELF
In short: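 Solubilised membranes from sonicated E. coli UB1005 served as the binding-protein source. Binding was read as inhibition of [14C]penicillin G binding.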

Proteus mirabilis [12] = test: In vitro minimum inhibitory concentration was measured against Proteus mirabilis 90 strain.; assay type: functional; in short: as §2
Enterococcus faecalis = test: In vitro minimum inhibitory concentration was measured against Enterococcus faecalis ATCC 29212 strain.; assay type: functional; in short: as §2
[13] = Half life was measured as degradation by HPLC analysis.; assay type: ADME
Serratia marcescens [14] = test: Tested for its efficacy against systemic murine infection caused by Serratia marcescens SM.; assay type: functional; in short: as §1
Enterobacter cloacae [15] = test: Tested for its efficacy against systemic murine infection caused by Enterobacter cloacae 5699.; assay type: functional
Streptococcus pneumoniae [16] = test: In vitro minimum inhibitory concentration was measured against Streptococcus pneumoniae 6301 strain; assay type: functional; in short: as §2
Escherichia coli [17] = test: In vitro minimum inhibitory concentration was measured against Escherichia coli ATCC 25922 strain.; assay type: functional; in short: as §2
Staphylococcus aureus [18] = test: Tested for its efficacy against systemic murine infection caused by Staphylococcus aureus smith.; assay type: functional; in short: as §1
Klebsiella pneumoniae [19] = test: Bacterial challenge for systemic murine infection against Klebsiella pneumoniae A; assay type: functional; in short: as §3
Serratia marcescens [20] = test: tested for its efficacy against systemic murine infection caused by Serratia marcescens SM.; assay type: functional; in short: as §1
Klebsiella pneumoniae [21] = test: tested for its efficacy against systemic murine infection caused by Klebsiella pneumoniae A; assay type: functional; in short: as §1
Staphylococcus aureus [22] = test: tested for its efficacy against systemic murine infection caused by Staphylococcus aureus smith.; assay type: functional; in short: as §1
Proteus mirabilis [23] = test: In vitro minimum inhibitory concentration was measured against Proteus mirabilis 90 strain.; (</=); assay type: functional
In short: as §2, with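 “MICs were determined by agar dilution with 2-fold dilutions giving final 128–0.0156 µg/mL, extended to 0.000977 µg/mL where needed. Streptococci” for “Streptococci”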

Streptococcus pyogenes [24] = test: In vitro minimum inhibitory concentration was measured against Streptococcus pyogenes 4 strain.; (</=); assay type: functional
In short: as §2, with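 “MICs were determined by agar dilution with 2-fold dilutions giving final 128–0.0156 µg/mL, extended to 0.000977 µg/mL where needed. Streptococci” for “Streptococci”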

Streptococcus pneumoniae [25] = test: tested for its efficacy against systemic murine infection caused by Streptococcus pneumoniae 6301.; assay type: functional; in short: as §1
Pseudomonas aeruginosa [26] = test: tested for its efficacy against systemic murine infection caused by Pseudomonas aeruginosa 8780.
Streptococcus pneumoniae [27] = test: In vitro minimum inhibitory concentration was measured against Streptococcus pneumoniae 6301 strain.; (</=); assay type: functional
In short: as §2, with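 “MICs were determined by agar dilution with 2-fold dilutions giving final 128–0.0156 µg/mL, extended to 0.000977 µg/mL where needed. Streptococci” for “Streptococci”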

Enterobacter cloacae [28] = test: tested for its efficacy against systemic murine infection caused by Enterobacter cloacae 5699.; assay type: functional; in short: as §1

CO/N=C(\C(=O)N[C@@H]1C(=O)N2C(C(=O)O)=C(CN3CCN(c4cc5c(cc4F)c(=O)c(C(=O)O)cn5C4CC4)CC3)CS[C@H]12)c1csc(N)n1
ED50 (Streptococcus pneumoniae [1]): 54 mg/kg
MIC (Escherichia coli [2]): 1 µg/mL (≈ 1.38 µM)
MIC (Streptococcus pyogenes [3]): 0.063 µg/mL (≈ 0.0867 µM)
ED50 (Pseudomonas aeruginosa [4]): 38 mg/kg
MIC (Staphylococcus aureus [5]): 4 µg/mL (≈ 5.5 µM)
MIC (Escherichia coli [6]): 0.063 µg/mL (≈ 0.0867 µM)
LD50 (Serratia marcescens [7]): 27
MIC (Staphylococcus aureus [8]): 4 µg/mL (≈ 5.5 µM)
ED50 (Klebsiella pneumoniae [9]): 25 mg/kg
Binding affinity [10]: 0.5
MIC (Citrobacter freundii): 0.125 µg/mL (≈ 0.172 µM)
Binding affinity [11]: > 100
MIC (Proteus mirabilis [12]): 2 µg/mL (≈ 2.75 µM)
MIC (Enterococcus faecalis): 4 µg/mL (≈ 5.5 µM)
half-life [13]: 144 h
ED50 (Serratia marcescens [14]): 25 mg/kg
ED50 (Enterobacter cloacae [15]): 14 mg/kg
MIC (Streptococcus pneumoniae [16]): 0.063 µg/mL (≈ 0.0867 µM)
MIC (Escherichia coli [17]): 0.125 µg/mL (≈ 0.172 µM)
ED50 (Staphylococcus aureus [18]): > 100 mg/kg
LD50 (Klebsiella pneumoniae [19]): >10000

CO/N=C(\C(=O)N[C@@H]1C(=O)N2C(C(=O)O)=C(COC(C)=O)CS[C@H]12)c1csc(N)n1 [CEFOTAXIME]
MIC (Escherichia coli [2]): 0.031 µg/mL (≈ 0.0681 µM)
ED50 (Serratia marcescens [20]): < 25 mg/kg
MIC (Staphylococcus aureus [5]): > 128 µg/mL
MIC (Escherichia coli [6]): < 0.016 µg/mL
ED50 (Klebsiella pneumoniae [21]): 45 mg/kg
LD50 (Serratia marcescens [7]): <25
ED50 (Staphylococcus aureus [22]): 6 mg/kg
MIC (Proteus mirabilis [23]): < 0.016 µg/mL
MIC (Streptococcus pyogenes [24]): ≤ 0.016 µg/mL
MIC (Staphylococcus aureus [8]): 2 µg/mL (≈ 4.39 µM)
ED50 (Streptococcus pneumoniae [25]): 69 mg/kg
ED50 (Pseudomonas aeruginosa [26]): > 250 mg/kg
MIC (Citrobacter freundii): 32 µg/mL (≈ 70.3 µM)
Binding affinity [11]: 0.1
MIC (Streptococcus pneumoniae [27]): < 0.016 µg/mL
MIC (Enterococcus faecalis): 0.25 µg/mL (≈ 0.549 µM)
MIC (Escherichia coli [17]): 0.063 µg/mL (≈ 0.138 µM)
ED50 (Enterobacter cloacae [28]): 50 mg/kg
LD50 (Klebsiella pneumoniae [19]): 45
